Measurements reported in ChEMBL document CHEMBL3734701, “Synthesis and antibacterial activity of 4″-O-(trans-β-arylacrylamido)carbamoyl azithromycin analogs” (2015).
Values after ≈ are worked out from the molar mass of the structure shown.

Assays:
Assay type in all cases: functional
Streptococcus pyogenes [1] = test: Antibacterial activity against clinically isolated erythromycin-susceptible Streptococcus pyogenes S2 by broth microdilution method
Method in brief: (§1)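 Broth microdilution MIC following the NCCL-recommended method. Panel of sensitive and resistant Gram-positive strains: S. pyogenes S2 (erythromycin-susceptible clinical isolate), S. aureus ATCC25923 and S. pneumoniae ATCC49619 (erythromycin-susceptible). Azithromycin and clarithromycin were run alongside as references.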

Staphylococcus aureus [2] = test: Antibacterial activity against erythromycin-susceptible Staphylococcus aureus ATCC 25923 by broth microdilution method; method in brief: as §1
Streptococcus pneumoniae [3] = test: Antibacterial activity against erythromycin-susceptible Streptococcus pneumoniae ATCC 49619 by broth microdilution method; method in brief: as §1
Streptococcus pyogenes [4] = test: Antibacterial activity against clinically isolated erythromycin-resistant Streptococcus pyogenes R2 by broth microdilution method
Method in brief: (§2)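 MICs measured in vitro by broth microdilution following NCCL recommendations, against a Gram-positive panel of sensitive and resistant strains. Azithromycin and clarithromycin were tested alongside as references.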

Staphylococcus aureus [5] = test: Antibacterial activity against clinically isolated penicillin-resistant Staphylococcus aureus by broth microdilution method
Method in brief: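 Clinical penicillin-resistant S. aureus isolate, not further characterized, tested in a Gram-positive panel. MIC was measured by broth microdilution following NCCL recommendations, with azithromycin and clarithromycin as references.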

Streptococcus pneumoniae [6] = test: Antibacterial activity against erythromycin-resistant Streptococcus pneumoniae B1 expressing ermB gene by broth microdilution method; method in brief: as §2
Staphylococcus aureus [7] = test: Antibacterial activity against methicillin-susceptible Staphylococcus aureus ATCC 29213 by broth microdilution method; method in brief: as §2
Streptococcus pneumoniae [8] = test: Antibacterial activity against erythromycin-resistant Streptococcus pneumoniae AB11 expressing ermB and mefA genes by broth microdilution method; method in brief: as §2
Streptococcus pneumoniae [9] = test: Antibacterial activity against erythromycin-resistant Streptococcus pneumoniae A22072 expressing mefA gene by broth microdilution method; method in brief: as §2

CC[C@H]1OC(=O)[C@@H](C)[C@H](O[C@H]2C[C@@](C)(OC)[C@@H](OC(=O)NNC(=O)/C=C/c3ccc(OC)c(OC)c3)[C@H](C)O2)[C@@H](C)[C@H](O[C@H]2O[C@@H](C)C[C@@H](N(C)C)[C@@H]2O)[C@@](C)(O)C[C@H](C)CN(C)[C@@H](C)[C@@H]2OC(=O)O[C@@]12C
MIC (Streptococcus pyogenes [1]): 0.5 µg/mL (≈ 0.489 µM) | MIC (Staphylococcus aureus [2]): 8 µg/mL (≈ 7.82 µM) | MIC (Streptococcus pneumoniae [3]): 2 µg/mL (≈ 1.95 µM) | MIC (Streptococcus pyogenes [4]): 64 µg/mL (≈ 62.5 µM) | MIC (Staphylococcus aureus [5]): 8 µg/mL (≈ 7.82 µM) | MIC (Streptococcus pneumoniae [6]): 32 µg/mL (≈ 31.3 µM) | MIC (Staphylococcus aureus [7]): 16 µg/mL (≈ 15.6 µM) | MIC (Streptococcus pneumoniae [8]): 8 µg/mL (≈ 7.82 µM) | MIC (Streptococcus pneumoniae [9]): 0.5 µg/mL (≈ 0.489 µM)

CC[C@@H]1OC(=O)[C@H](C)[C@@H](O[C@H]2C[C@@](C)(OC)[C@@H](OC(=O)NNC(=O)/C=C/c3ccco3)[C@H](C)O2)[C@@H](C)[C@@H](O[C@@H]2O[C@H](C)C[C@H](N(C)C)[C@H]2O)[C@](C)(O)C[C@@H](C)CN(C)[C@H](C)[C@@H](OC(=O)NCc2ccccc2)[C@]1(C)O
MIC (Streptococcus pyogenes [1]): 0.25 µg/mL (≈ 0.236 µM) | MIC (Staphylococcus aureus [2]): 1 µg/mL (≈ 0.943 µM) | MIC (Streptococcus pneumoniae [3]): 0.12 µg/mL (≈ 0.113 µM) | MIC (Streptococcus pyogenes [4]): 64 µg/mL (≈ 60.4 µM) | MIC (Staphylococcus aureus [5]): 1 µg/mL (≈ 0.943 µM) | MIC (Streptococcus pneumoniae [6]): 4 µg/mL (≈ 3.77 µM) | MIC (Staphylococcus aureus [7]): 4 µg/mL (≈ 3.77 µM) | MIC (Streptococcus pneumoniae [8]): 8 µg/mL (≈ 7.55 µM) | MIC (Streptococcus pneumoniae [9]): 0.12 µg/mL (≈ 0.113 µM)

CC[C@H]1OC(=O)[C@@H](C)[C@H](O[C@H]2C[C@@](C)(OC)[C@@H](OC(=O)NNC(=O)/C=C/c3cc(OC)c(OC)c(OC)c3)[C@H](C)O2)[C@@H](C)[C@H](O[C@H]2O[C@@H](C)C[C@@H](N(C)C)[C@@H]2O)[C@@](C)(O)C[C@H](C)CN(C)[C@@H](C)[C@@H]2OC(=O)O[C@@]12C
MIC (Streptococcus pyogenes [1]): 0.5 µg/mL (≈ 0.475 µM) | MIC (Staphylococcus aureus [2]): 8 µg/mL (≈ 7.6 µM) | MIC (Streptococcus pneumoniae [3]): 4 µg/mL (≈ 3.8 µM) | MIC (Streptococcus pyogenes [4]): 64 µg/mL (≈ 60.8 µM) | MIC (Staphylococcus aureus [5]): 16 µg/mL (≈ 15.2 µM) | MIC (Streptococcus pneumoniae [6]): 32 µg/mL (≈ 30.4 µM) | MIC (Staphylococcus aureus [7]): 16 µg/mL (≈ 15.2 µM) | MIC (Streptococcus pneumoniae [8]): 16 µg/mL (≈ 15.2 µM) | MIC (Streptococcus pneumoniae [9]): 0.5 µg/mL (≈ 0.475 µM)

CC[C@@H]1OC(=O)[C@H](C)[C@@H](O[C@H]2C[C@@](C)(OC)[C@@H](OC(=O)NNC(=O)/C=C/c3cccs3)[C@H](C)O2)[C@@H](C)[C@@H](O[C@@H]2O[C@H](C)C[C@H](N(C)C)[C@H]2O)[C@](C)(O)C[C@@H](C)CN(C)[C@H](C)[C@@H](OC(=O)NCc2ccccc2)[C@]1(C)O
MIC (Streptococcus pyogenes [1]): 0.25 µg/mL (≈ 0.232 µM) | MIC (Staphylococcus aureus [2]): 1 µg/mL (≈ 0.929 µM) | MIC (Streptococcus pneumoniae [3]): 0.5 µg/mL (≈ 0.465 µM) | MIC (Streptococcus pyogenes [4]): 32 µg/mL (≈ 29.7 µM) | MIC (Staphylococcus aureus [5]): 2 µg/mL (≈ 1.86 µM) | MIC (Streptococcus pneumoniae [6]): 2 µg/mL (≈ 1.86 µM) | MIC (Staphylococcus aureus [7]): 4 µg/mL (≈ 3.72 µM) | MIC (Streptococcus pneumoniae [8]): 4 µg/mL (≈ 3.72 µM) | MIC (Streptococcus pneumoniae [9]): 0.06 µg/mL (≈ 0.0557 µM)

CC[C@H]1OC(=O)[C@@H](C)[C@H](O[C@@H]2C[C@](C)(OC)[C@H](OC(=O)NNC(=O)/C=C/c3ccc(OC)c(OC)c3)[C@@H](C)O2)[C@H](C)[C@H](O[C@H]2O[C@@H](C)C[C@@H](N(C)C)[C@@H]2O)[C@@](C)(O)C[C@H](C)CN(C)[C@@H](C)[C@H](OC(=O)NCc2ccc(OC)cc2)[C@@]1(C)O
MIC (Streptococcus pyogenes [1]): 0.5 µg/mL (≈ 0.431 µM) | MIC (Staphylococcus aureus [2]): 2 µg/mL (≈ 1.72 µM) | MIC (Streptococcus pneumoniae [3]): 0.5 µg/mL (≈ 0.431 µM) | MIC (Streptococcus pyogenes [4]): 64 µg/mL (≈ 55.2 µM) | MIC (Staphylococcus aureus [5]): 4 µg/mL (≈ 3.45 µM) | MIC (Streptococcus pneumoniae [6]): 2 µg/mL (≈ 1.72 µM) | MIC (Staphylococcus aureus [7]): 4 µg/mL (≈ 3.45 µM) | MIC (Streptococcus pneumoniae [8]): 8 µg/mL (≈ 6.89 µM) | MIC (Streptococcus pneumoniae [9]): 0.25 µg/mL (≈ 0.215 µM)

CC[C@H]1OC(=O)[C@@H](C)[C@H](O[C@@H]2C[C@](C)(OC)[C@H](OC(=O)NNC(=O)/C=C/c3ccc([N+](=O)[O-])cc3)[C@@H](C)O2)[C@H](C)[C@H](O[C@H]2O[C@@H](C)C[C@@H](N(C)C)[C@@H]2O)[C@@](C)(O)C[C@H](C)CN(C)[C@@H](C)[C@H](OC(=O)NCc2ccc(OC)cc2)[C@@]1(C)O
MIC (Streptococcus pyogenes [1]): 0.25 µg/mL (≈ 0.218 µM) | MIC (Staphylococcus aureus [2]): 4 µg/mL (≈ 3.49 µM) | MIC (Streptococcus pneumoniae [3]): 1 µg/mL (≈ 0.873 µM) | MIC (Streptococcus pyogenes [4]): 32 µg/mL (≈ 27.9 µM) | MIC (Staphylococcus aureus [5]): 8 µg/mL (≈ 6.98 µM) | MIC (Streptococcus pneumoniae [6]): 2 µg/mL (≈ 1.75 µM) | MIC (Staphylococcus aureus [7]): 8 µg/mL (≈ 6.98 µM) | MIC (Streptococcus pneumoniae [8]): 8 µg/mL (≈ 6.98 µM) | MIC (Streptococcus pneumoniae [9]): 0.5 µg/mL (≈ 0.437 µM)

CC[C@H]1OC(=O)[C@@H](C)[C@H](O[C@H]2C[C@@](C)(OC)[C@@H](OC(=O)NNC(=O)/C=C/c3ccccc3)[C@H](C)O2)[C@@H](C)[C@H](O[C@H]2O[C@@H](C)C[C@@H](N(C)C)[C@@H]2O)[C@@](C)(O)C[C@H](C)CN(C)[C@@H](C)[C@@H]2OC(=O)O[C@@]12C
MIC (Streptococcus pyogenes [1]): 0.25 µg/mL (≈ 0.26 µM) | MIC (Staphylococcus aureus [2]): 8 µg/mL (≈ 8.31 µM) | MIC (Streptococcus pneumoniae [3]): 2 µg/mL (≈ 2.08 µM) | MIC (Streptococcus pyogenes [4]): 64 µg/mL (≈ 66.4 µM) | MIC (Staphylococcus aureus [5]): 8 µg/mL (≈ 8.31 µM) | MIC (Streptococcus pneumoniae [6]): 8 µg/mL (≈ 8.31 µM) | MIC (Staphylococcus aureus [7]): 8 µg/mL (≈ 8.31 µM) | MIC (Streptococcus pneumoniae [8]): 4 µg/mL (≈ 4.15 µM) | MIC (Streptococcus pneumoniae [9]): 0.25 µg/mL (≈ 0.26 µM)
